Test results reported in ChEMBL document CHEMBL1141231, “Discovery and development of a new class of potent, selective, orally active oxytocin receptor antagonists” (J Med Chem, 2005).
≈ marks a conversion by molar mass, not a printed value. Where a SMILES comes first, the peptide text is derived from it. Bridges are numbered along the chain shown (N, C = ends). [ ]: non-standard residue; d: D form. Orn = NCCC[C@H](N)C(=O)O; Mpa = O=C(O)CCS

Key:
[1] = Solubility in saline; assay type: physicochemical
Oxytocin receptor [2] = molecular target: T1, Oxytocin receptor (Homo sapiens, UniProt P30559); assay: Inhibitory activity against human Oxytocin induced intracellular Calcium mobilization in human Oxytocin receptor transfected HEK293-EBNA cells; assay type: functional, cell-based
T1 sequence (P30559 whole entry): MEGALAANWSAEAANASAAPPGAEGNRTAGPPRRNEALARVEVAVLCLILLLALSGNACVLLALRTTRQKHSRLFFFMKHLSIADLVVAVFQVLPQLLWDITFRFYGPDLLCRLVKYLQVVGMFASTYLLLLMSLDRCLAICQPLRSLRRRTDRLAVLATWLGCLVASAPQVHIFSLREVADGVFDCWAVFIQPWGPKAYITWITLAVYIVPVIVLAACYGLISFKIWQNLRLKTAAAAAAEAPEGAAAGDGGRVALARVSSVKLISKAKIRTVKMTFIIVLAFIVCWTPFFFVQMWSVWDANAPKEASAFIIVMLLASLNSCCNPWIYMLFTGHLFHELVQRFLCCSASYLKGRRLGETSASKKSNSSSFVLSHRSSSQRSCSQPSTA

Cytochrome P450 2C19 = Cytochrome P450 2C19 (Homo sapiens, UniProt P33261); assay: Inhibitory activity against cytochrome P450 2C19 isoform; assay type: ADME
Chain of Cytochrome P450 2C19 (P33261 whole entry, canonical isoform): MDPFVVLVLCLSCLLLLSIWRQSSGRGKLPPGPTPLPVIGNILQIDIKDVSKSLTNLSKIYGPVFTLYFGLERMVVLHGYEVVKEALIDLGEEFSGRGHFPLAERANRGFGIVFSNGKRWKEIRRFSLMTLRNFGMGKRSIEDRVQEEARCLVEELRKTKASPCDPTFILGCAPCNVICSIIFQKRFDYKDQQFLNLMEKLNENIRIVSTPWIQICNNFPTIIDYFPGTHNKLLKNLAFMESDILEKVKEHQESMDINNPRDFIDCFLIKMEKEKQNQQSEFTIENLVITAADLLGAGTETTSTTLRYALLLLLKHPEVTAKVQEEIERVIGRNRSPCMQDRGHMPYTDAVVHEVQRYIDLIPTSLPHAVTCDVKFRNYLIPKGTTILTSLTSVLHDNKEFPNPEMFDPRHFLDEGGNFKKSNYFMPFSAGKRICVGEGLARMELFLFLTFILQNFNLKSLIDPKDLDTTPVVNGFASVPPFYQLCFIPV
Method in brief: (§1)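 Baculovirus/insect-cell-expressed CYP isoforms are incubated with a specific fluorogenic substrate and several compound concentrations in 1% DMSO. Fluorescence of the product after a defined reaction time gives % inhibition at each concentration and the IC50.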

Homo sapiens = species: Homo sapiens; assay: Selectivity for human vasopressin V1a receptor over human oxytocin receptor
[3] = Stability of compound in presence of rat liver microsomes; assay type: ADME
Method in brief: (§2)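 Liver microsomes (human or rat) at final […] in 0.1 M phosphate pH 7.4 with compound at final 40 µM (1% DMSO), preincubated at 37 °C; reaction started with 1 mM NADPH; stopped with cold acetonitrile at 0, 20 and 60 min.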

Oxytocin receptor [4] = molecular target: T1, Oxytocin receptor; assay: biochemical; assay type: cell-based, HEK293-EBNA
Vasopressin V1a receptor = Vasopressin V1a receptor (Homo sapiens, UniProt P37288); assay: Displacement of [125I]LVA antagonist from human vasopressin 1a receptor expressed in HEK293-EBNA cells; assay type: cell-based
Chain of Vasopressin V1a receptor (P37288 whole entry): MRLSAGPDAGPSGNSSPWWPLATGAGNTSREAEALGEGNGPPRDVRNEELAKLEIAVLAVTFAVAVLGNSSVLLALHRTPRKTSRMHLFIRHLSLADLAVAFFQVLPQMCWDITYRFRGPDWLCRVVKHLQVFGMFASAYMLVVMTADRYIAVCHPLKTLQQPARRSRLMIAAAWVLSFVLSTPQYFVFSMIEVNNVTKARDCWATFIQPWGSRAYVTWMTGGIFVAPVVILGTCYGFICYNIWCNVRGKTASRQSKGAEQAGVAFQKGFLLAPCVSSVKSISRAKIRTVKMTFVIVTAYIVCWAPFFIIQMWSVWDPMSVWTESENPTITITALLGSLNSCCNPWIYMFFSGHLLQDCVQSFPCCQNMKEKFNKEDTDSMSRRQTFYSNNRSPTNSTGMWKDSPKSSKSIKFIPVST

[5] = Solubility in aqueous medium; assay type: physicochemical; details: aqueous medium; read-out: Solubility
Liver microsomes = assay: Stability of compound in presence of human liver microsomes; assay type: ADME, Microsome; method in brief: as §2
Cytochrome P450 2C9 = Cytochrome P450 2C9 (Homo sapiens, UniProt P11712); assay: Inhibitory activity against cytochrome P450 2C9 isoform
Chain of Cytochrome P450 2C9 (P11712 whole entry, canonical isoform): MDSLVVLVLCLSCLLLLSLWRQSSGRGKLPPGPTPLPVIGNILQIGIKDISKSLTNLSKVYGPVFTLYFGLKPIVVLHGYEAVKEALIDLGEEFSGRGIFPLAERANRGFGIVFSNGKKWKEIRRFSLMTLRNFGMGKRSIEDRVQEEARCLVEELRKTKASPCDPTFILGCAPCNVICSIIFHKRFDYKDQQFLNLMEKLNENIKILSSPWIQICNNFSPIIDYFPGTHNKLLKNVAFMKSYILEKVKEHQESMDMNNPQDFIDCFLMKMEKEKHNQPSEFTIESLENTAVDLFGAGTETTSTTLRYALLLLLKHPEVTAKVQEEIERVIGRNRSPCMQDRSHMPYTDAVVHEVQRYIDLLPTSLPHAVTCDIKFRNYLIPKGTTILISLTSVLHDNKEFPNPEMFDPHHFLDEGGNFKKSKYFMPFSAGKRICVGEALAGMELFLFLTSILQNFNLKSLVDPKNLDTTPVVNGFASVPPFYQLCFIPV

[6] = molecular target: T2, Oxytocin receptor (Rattus norvegicus) (UniProt P70536); assay: Inhibition of oxytocin-induced uterine contractions in nonpregnant rats administered at 10 mg/kg, iv; assay type: functional, organism-based; design: dose 10 mg/kg
T2 sequence (whole entry): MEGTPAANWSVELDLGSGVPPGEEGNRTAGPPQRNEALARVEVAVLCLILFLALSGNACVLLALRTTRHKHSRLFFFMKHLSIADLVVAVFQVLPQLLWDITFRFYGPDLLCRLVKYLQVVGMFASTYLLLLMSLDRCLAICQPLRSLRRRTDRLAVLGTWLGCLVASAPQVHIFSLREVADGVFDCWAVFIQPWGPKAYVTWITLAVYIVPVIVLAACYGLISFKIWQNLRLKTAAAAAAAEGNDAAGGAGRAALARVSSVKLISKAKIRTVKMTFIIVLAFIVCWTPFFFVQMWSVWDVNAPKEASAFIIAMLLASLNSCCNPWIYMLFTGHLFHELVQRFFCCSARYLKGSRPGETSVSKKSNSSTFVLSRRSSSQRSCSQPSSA
Method in brief: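 Anaesthetized nonpregnant rats; compound given as a solution by iv infusion in NP3S, PEG/saline or saline. Uterine intraluminal pressure AUC is read relative to the third OT injection. Inhibition is taken versus vehicle values at 5 min after OT administration.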

[7] = molecular target: T2, Oxytocin receptor (Rattus norvegicus); assay: In vivo efficacy against oxytocin-induced uterine contractions in nonpregnant rats administered iv; assay type: functional, organism-based
Method in brief: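 Anaesthetized nonpregnant rats; compound given as a solution by iv infusion in NP3S, PEG/saline or saline. Contractions read as AUC of intraluminal uterine pressure over 35 min, relative to the third OT injection, and expressed as % inhibition versus a vehicle group. ED50 is taken from a dose-response curve of peak inhibition values.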

[8] = molecular target: T2, Oxytocin receptor (Rattus norvegicus); assay: Inhibition of oxytocin-induced uterine contractions in nonpregnant rats administered at 30 mg/kg, po; assay type: functional, organism-based; design: dose 30 mg/kg
Method in brief: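 Anaesthetized nonpregnant rats dosed orally by esophagus cannulation with a solution in NP3S, PEG/saline or saline. Uterine intraluminal pressure AUC is read versus vehicle. The value is the maximum inhibition within a 3 h interval after OT administration.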

Oxytocin receptor [9] = molecular target: T3, Oxytocin receptor (Rattus norvegicus, UniProt P70536); assay: Displacement of [125I]OVTA antagonist from rat oxytocin receptor expressed in HEK293-EBNA cells; assay type: cell-based
T3 sequence (P70536 whole entry): T2 sequence (whole entry)

[10] = Inhibitory activity against cytochrome P450; assay type: ADME
Method in brief: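 Baculovirus/insect-cell expressed CYP isoforms incubated with compound at several concentrations in 1% DMSO plus isoform-specific fluorogenic substrate; fluorescence after a fixed reaction time used to compute % inhibition and IC50.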

Rattus norvegicus = assay: Inhibition of spontaneous uterine contraction in late-term pregnant rats at 30 mg/kg, po
Cytochrome P450 3A4 = Cytochrome P450 3A4 (Homo sapiens, UniProt P08684); assay: Inhibitory activity against cytochrome P450 3A4 isoform; assay type: ADME; method in brief: as §1
Chain of Cytochrome P450 3A4 (P08684 whole entry, canonical isoform): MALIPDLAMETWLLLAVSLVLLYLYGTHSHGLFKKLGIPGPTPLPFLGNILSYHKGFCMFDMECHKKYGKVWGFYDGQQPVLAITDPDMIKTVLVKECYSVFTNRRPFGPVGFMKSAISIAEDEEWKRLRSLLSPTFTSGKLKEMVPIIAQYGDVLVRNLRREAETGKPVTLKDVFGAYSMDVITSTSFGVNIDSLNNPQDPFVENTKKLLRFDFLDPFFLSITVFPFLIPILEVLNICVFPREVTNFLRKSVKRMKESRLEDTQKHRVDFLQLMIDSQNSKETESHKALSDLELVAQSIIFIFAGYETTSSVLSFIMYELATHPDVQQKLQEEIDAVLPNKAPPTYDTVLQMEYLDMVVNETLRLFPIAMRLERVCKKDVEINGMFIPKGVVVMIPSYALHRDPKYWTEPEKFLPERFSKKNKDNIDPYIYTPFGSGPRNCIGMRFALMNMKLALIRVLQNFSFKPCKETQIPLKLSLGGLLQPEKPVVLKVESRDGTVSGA

[11] = Dissociation constant of the compound; assay type: physicochemical
[12] = Oral bioavailability in rat; assay type: ADME, organism-based; details: in vivo
Vasopressin V2 receptor = Vasopressin V2 receptor (Homo sapiens, UniProt P30518); assay: Displacement of [125I]LVA antagonist from human vasopressin 2 receptor expressed in HEK293-EBNA cells; assay type: cell-based
Chain of Vasopressin V2 receptor (P30518 whole entry): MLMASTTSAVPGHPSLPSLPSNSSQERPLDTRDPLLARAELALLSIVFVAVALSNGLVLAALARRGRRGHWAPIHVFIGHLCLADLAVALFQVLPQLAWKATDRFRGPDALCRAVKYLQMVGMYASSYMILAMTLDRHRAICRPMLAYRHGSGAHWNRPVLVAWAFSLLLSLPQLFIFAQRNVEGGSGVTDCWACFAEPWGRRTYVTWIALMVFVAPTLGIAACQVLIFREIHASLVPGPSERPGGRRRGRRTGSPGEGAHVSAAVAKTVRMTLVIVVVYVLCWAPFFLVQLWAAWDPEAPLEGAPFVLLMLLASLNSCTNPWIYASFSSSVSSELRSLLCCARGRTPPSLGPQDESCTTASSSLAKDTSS

solubility [1] [µg/mL]	IC50 (Oxytocin receptor [2]) [nM]	Ratio Ki (Homo sapiens)	metabolised [3] [%]	Ki (Oxytocin receptor [4]) [nM]	Ki (Vasopressin V1a receptor) [nM]	solubility [5] [µg/mL]	MET (Liver microsomes) [%]	inhibition [6] [%]	ED50 [7] [mg/kg]	inhibition [8] [%]	Ki (Oxytocin receptor [9]) [nM]	IC50 [10] [nM]	IC50 (Cytochrome P450 3A4) [nM]	pKa [11]	bioavailability [12] [%]	Ki (Vasopressin V2 receptor) [nM]	Structure (SMILES)	IC50 (Cytochrome P450 2C19) [nM]	IC50 (Cytochrome P450 2C9) [nM]	inhibition in vivo at 30 mg/kg (Rattus norvegicus) [%]
2 (≈ 3.34 µM)	15	456	89	1.6	730	580 (≈ 970 µM)	91	39.8	–	–	2.7	> 1000	–	–	–	–	CN(C)CCCOc1ccc(S(=O)(=O)N(CC(=O)N/N=C2\C(=O)NC(=O)c3ccccc32)c2ccc(Cl)cc2)cc1	–	–	–
–	59	84	–	2.1	176	–	–	–	–	–	15	–	–	–	–	–	CN(C)CCOc1ccc(S(=O)(=O)N(CC(=O)N/N=C2\C(=O)Nc3ccccc32)c2ccc(Cl)cc2)cc1	–	–	–
–	840	5	41	115	618	–	20	23.8	–	–	140	> 1000	–	–	–	–	CN(C)CCCOc1ccc(S(=O)(=O)N(CC(=O)N/N=C2\C(=O)Nc3ccncc32)c2ccc(Cl)cc2)cc1	–	–	–
–	14	59	26	1.1	65	–	0	67.4	7.5	22	4.6	> 1000	–	–	–	–	CN(C)CCCOc1ccc(S(=O)(=O)N(CC(=O)N/N=C2\C(=O)Nc3ccccc32)c2ccc(Cl)cc2)cc1	–	–	–
< 1	30	–	–	14	1410	< 1	–	–	–	–	25	–	–	–	6	2500	CCOc1ccc(S(=O)(=O)N(CC(=O)NN=C2C(=O)Nc3ccccc32)c2ccc(C)cc2)cc1	–	–	–
< 1	–	171	–	7	1180	< 1	–	–	–	–	33	–	–	–	–	–	COCCOc1ccc(S(=O)(=O)N(CC(=O)N/N=C2\C(=O)Nc3ccccc32)c2ccc(Cl)cc2)cc1	–	–	–

Second part, the compound before the results:

Structure (SMILES)	solubility [1] [µg/mL]	IC50 (Oxytocin receptor [2]) [nM]	Ratio Ki (Homo sapiens)	metabolised [3] [%]	Ki (Oxytocin receptor [4]) [nM]	Ki (Vasopressin V1a receptor) [nM]	solubility [5] [µg/mL]	MET (Liver microsomes) [%]	inhibition [6] [%]	ED50 [7] [mg/kg]	inhibition [8] [%]	Ki (Oxytocin receptor [9]) [nM]	IC50 [10] [nM]	IC50 (Cytochrome P450 3A4) [nM]	pKa [11]	bioavailability [12] [%]	Ki (Vasopressin V2 receptor) [nM]	IC50 (Cytochrome P450 2C19) [nM]	IC50 (Cytochrome P450 2C9) [nM]	inhibition in vivo at 30 mg/kg (Rattus norvegicus) [%]
O=C(CN(c1ccc(Cl)cc1)S(=O)(=O)c1ccc(CCCO)cc1)N/N=C1\C(=O)Nc2ccccc21	< 1	32	150	31	4.1	615	< 1	34	–	–	–	–	–	–	–	–	–	50	345	–
O=C(CN(c1ccc(Cl)cc1)S(=O)(=O)c1ccc(OCCN2CCOCC2)cc1)N/N=C1\C(=O)Nc2ccccc21	–	–	148	21	0.9	133	–	57	43	9.4	30	8	> 1000	–	–	–	–	–	–	–
CN(C)CCCNC(=O)CCc1ccc(S(=O)(=O)N(CC(=O)N/N=C2\C(=O)Nc3ccccc32)c2ccc(Cl)cc2)cc1	–	–	65	0	0.65	42	–	18	72	1.4	35	0.67	> 1000	–	–	–	–	–	–	29.3
CCOc1ccc(S(=O)(=O)N(CC(=O)N/N=C2\C(=O)Nc3ccccc32)c2ccc(C)cc2)cc1	–	–	100	–	–	–	–	–	49.9	10	–	–	–	–	–	–	–	–	–	–
COCCOCCOc1ccc(S(=O)(=O)N(CC(=O)N/N=C2\C(=O)Nc3ccccc32)c2ccc(Cl)cc2)cc1	< 1	7	176	89	3	511	< 1	79	23.3	–	–	12	–	–	–	–	–	–	330	–
CCOc1ccc(C[C@H]2NC(=O)CCSSC[C@@H](C(=O)N3CCC[C@H]3C(=O)N[C@@H](CCCN)C(=O)NCC(N)=O)NC(=O)[C@H](CC(N)=O)NC(=O)[C@H]([C@@H](C)O)NC(=O)[C@H]([C@@H](C)CC)NC2=O)cc1 [ATOSIBAN] ([Mpa][dY](Et)ITNCP[Orn]G-NH2; disulfide 1-6)	–	59	–	–	27	0.63	–	–	–	–	–	76	–	–	–	–	–	–	–	–
O=C(CN(c1ccc(Cl)cc1)S(=O)(=O)c1ccc(NCCN2CCOCC2)cc1)N/N=C1\C(=O)Nc2ccccc21	–	–	84	40	7	582	–	73	–	–	–	25	–	310	–	–	–	–	–	–
CCOc1ccc(S(=O)(=O)N(CC(=O)N/N=C2\C(=O)Nc3ccncc32)c2ccc(Cl)cc2)cc1	–	–	56	–	64	3610	–	–	–	–	–	–	–	–	4.4	–	–	–	–	–
